For 1 compound, MIC, Concentration and ED50 results are on record in ChEMBL document CHEMBL1124186, “Synthesis and evaluation of tylosin-related macrolides modified at the aldehyde function: a new series of orally effective antibiotics” (1988).

One test deals with Haemophilus influenzae. The test is described as follows: In vitro antimicrobial activity against Haemophilus influenzae. It counts as functional.
Test [1] deals with Mus musculus. The test is described as follows: Peripheral plasma levels in mice after oral administration of 100 mg/kg dose for 0.5 hr. It counts as functional, organism-based. More on the design: dose 100 mg/kg. The method in brief: (§1)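 Mice were given the compound orally and sampled for peripheral plasma at each time point. Plasma was assayed microbiologically against Micrococcus luteus seeded in Antibiotic Medium 1. Inhibition zone sizes were read, and concentrations were calculated from each compound's own standard curve. Each value is the mean of five mice per time point.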

Test [2] relates to Mus musculus. In words: Peripheral plasma levels in mice after oral administration of 100 mg/kg dose for 1 hr. It counts as functional, organism-based. More on the design: dose 100 mg/kg. Put shortly:
as §1

The subject of test [3] is Mus musculus. The test is described as follows: Peripheral plasma levels in mice after oral administration of 100 mg/kg dose for 2 hr. It is filed as functional, organism-based. Also on record: dose 100 mg/kg. The method in brief:
as §1

For test [4], the system named is Rattus norvegicus. The test is described as follows: Peripheral plasma levels in rats after oral administration of 100 mg/kg dose for 0.25 hr. It is filed as functional, organism-based. More on the design: dose 100 mg/kg. Put shortly:
(§2)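 Rats received 100 mg/kg orally and were sampled for peripheral plasma. Concentrations were measured by Micrococcus luteus agar-diffusion microbiological assay in Antibiotic Medium 1, with zone sizes converted using the standard curve for the appropriate compound. Each value is the average of three rats per time point.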

In test [5] the test system is Rattus norvegicus. The test is described as follows: Peripheral plasma levels in rats after oral administration of 100 mg/kg dose for 0.5 hr. Also on record: dose 100 mg/kg. It is filed as functional, organism-based. The method in brief:
as §2

Test [6] relates to Rattus norvegicus. In words: Peripheral plasma levels in rats after oral administration of 100 mg/kg dose for 1 hr. It counts as functional, organism-based. More on the design: dose 100 mg/kg. Put shortly: as §2
Test [7] concerns Rattus norvegicus. The test is described as follows: Peripheral plasma levels in rats after oral administration of 100 mg/kg dose for 2 hr. Also on record: dose 100 mg/kg. It is filed as functional, organism-based. The method in brief: as §2
Test [8] deals with Rattus norvegicus. In words: Peripheral plasma levels in rats after oral administration of 100 mg/kg dose for 4 hr. It is filed as functional, organism-based. Also on record: dose 100 mg/kg. The method in brief:
as §2

Test [9] concerns Streptococcus pneumoniae. The test is described as follows: In vivo effective dose against experimental infections in mice Strep. pneumoniae park when administered sc. It counts as functional.
The test system of test [10] is Staphylococcus aureus. The test is described as follows: In vitro antimicrobial activity against Staphylococcus aureus X1. It is filed as functional.
The subject of test [11] is Streptococcus pneumoniae. In words: In vivo effective dose against experimental infections in mice Strep. pneumoniae park when administered orally. It counts as functional. As to conditions: po.
The subject of test [12] is Streptococcus pyogenes. The test is described as follows: In vivo effective dose against experimental infections in rodent caused by Streptococcus pyogenes C203 when administered sc. It counts as functional.
Test [13] concerns Streptococcus pneumoniae. In words: In vitro antimicrobial activity against Streptococcus pneumoniae. It is filed as functional.
For test [14], the system named is Staphylococcus epidermidis. The test is described as follows: In vitro antimicrobial activity against Staphylococcus epidermidis EPI1. It is filed as functional.
The subject of test [15] is Staphylococcus aureus. In words: In vivo effective dose against experimental infections in mice Staphylococcus aureus X1 when administered orally. As to conditions: po. It is filed as functional.
The test system of test [16] is Staphylococcus aureus. The test is described as follows: In vivo effective dose against experimental infections in mice Staphylococcus aureus X1 when administered sc. It is filed as functional.
For the next test, the system named is Enterococcus faecium. In words: In vitro antimicrobial activity against Streptococcus faecium X66. It counts as functional, streptococcus fae-cium.
Test [17] deals with Streptococcus pyogenes. The test is described as follows: In vitro antimicrobial activity against Streptococcus pyogenes C203. It is filed as functional.
Test [18] concerns Streptococcus pyogenes. The test is described as follows: In vivo effective dose against experimental infections in rodent caused by Streptococcus pyogenes C203 when administered orally. It is filed as functional. The settings on record: po.

Molecules are shown by their SMILES. ≈ marks a conversion by molar mass, not a printed value. Some results are limits rather than exact numbers.

The ED50 is the midpoint of the dose-response relation.

In the case of `CC[C@H]1OC(=O)C[C@@H](O)[C@H](C)[C@@H](O[C@@H]2O[C@H](C)[C@@H](O)[C@H](N(C)C)[C@H]2O)[C@@H](CCN2CCCCCCC2)C[C@@H](C)C(=O)/C=C/C(C)=C/[C@@H]1CO[C@@H]1O[C@H](C)[C@@H](O)[C@@H](OC)[C@H]1OC`, the MIC stood at 8 µg/mL (≈ 9.2 µM) in the test with Haemophilus influenzae; 0.5 µg/mL (≈ 0.575 µM) against Staphylococcus aureus [10]; 0.25 µg/mL (≈ 0.288 µM) in the test with Streptococcus pneumoniae [13]; 0.5 µg/mL (≈ 0.575 µM) in test [14]; 4 µg/mL (≈ 4.6 µM) against Enterococcus faecium; 0.25 µg/mL (≈ 0.288 µM) in the test with Streptococcus pyogenes [17]. Moreover, the Concentration with Mus musculus [1] was determined as 0.1 µg/mL; with Mus musculus [2], 0.1 µg/mL; in the test with Mus musculus [3] it was 0.1 µg/mL; in the test with Rattus norvegicus [4] it was 0.3 µg/mL; in the test on Rattus norvegicus [5] it was 0.4 µg/mL; with Rattus norvegicus [6] it was 0.2 µg/mL. Moreover, the Concentration is 1.1 µg/mL with Rattus norvegicus [7] and 0.2 µg/mL with Rattus norvegicus [8]. The ED50 in the test on Streptococcus pneumoniae [9] is above 20 mg/kg; in the test on Streptococcus pneumoniae [11] it was above 50 mg/kg; with Streptococcus pyogenes [12], 0.9 mg/kg; in the test on Staphylococcus aureus [15] it was 25 mg/kg; with Staphylococcus aureus [16], 2 mg/kg; in the test on Streptococcus pyogenes [18] it was 20 mg/kg.
